# Experimental data collected from several papers.
# MAP2K6: Dual specificity mitogen-activated protein kinase kinase 6 (MAP2K6, Homo sapiens, UniProt P52564)
Structure (SMILES),target,assay,setting,endpoint,value
CCC(=N\O)/C(C)=C/c1ccc(F)cc1,MAP2K6,"cell-free assay, competition with immobilised ligand",1 µM,remaining binding,98%
CCCS(=O)(=O)Nc1ccc(F)c(C(=O)c2c[nH]c3ncc(-c4ccc(Cl)cc4)cc23)c1F,MAP2K6,"enzyme activity, inhibitor",1 µM,inhibition,< 10%
CNCc1ccc(-c2cc(-c3nc(-c4ccc(S(=O)(=O)C(C)C)cc4)cnc3N)on2)cc1,MAP2K6,"enzyme activity, inhibitor",2 µM,inhibition,28%
CN(C)CC#Cc1ccc(OCCCc2sc(N3CCc4cccc(C(=O)Nc5nc6ccccc6s5)c4C3)nc2C(=O)O)c(F)c1,MAP2K6,"cell-free assay, competition with immobilised ligand",1 µM,remaining binding,100%
COc1cc(/C=C/C(=O)CC(=O)/C=C/c2ccc(O)c(OC)c2)ccc1O,MAP2K6,"enzyme activity, inhibitor",1 µM,activity vs control,102%
COc1cc2ncnc(Nc3ccc(Oc4ccccc4)c(C)c3C)c2cc1OC,MAP2K6,"enzyme activity, inhibitor",1 µM,inhibition,2%
Cc1ccc(C(=O)Nc2ccc(CN3CCN(C)CC3)c(C(F)(F)F)c2)cc1C#Cc1cnc2cccnn12,MAP2K6,"enzyme activity, inhibitor",23.5 nM,remaining activity,100%
CN(C)C1CCN(CC#Cc2nn(C3CCCC3)c3nc(NCc4ccccc4)ncc23)C1 (centres unmarked),MAP2K6,"enzyme activity, inhibitor, FRET",0.1 µM,inhibition,0%
C[C@@H]1CN(c2cc(-c3nn(C)c4ccc(OC5(C)CC5)cc34)ncn2)C[C@H](C)O1,MAP2K6,"cell-free assay, competition with immobilised ligand",1 µM,remaining binding,89%
Cc1cnc(NC2CCOCC2)nc1-n1cnc(C(=O)NC(CN)c2cc(F)cc(Cl)c2)c1 (centres unmarked),MAP2K6,"enzyme activity, inhibitor, radiometric",1 µM,remaining activity,96%
O=C1Nc2ccc(Cl)cc2C1=Cc1cc(Cl)c(O)c(Cl)c1,MAP2K6,cell-free assay,0.5 µM,remaining signal,96.4%
Cc1ccc(Nc2nccc(N(C)c3ccc4c(C)n(C)nc4c3)n2)cc1S(N)(=O)=O,MAP2K6,"enzyme activity, inhibitor",10 µM,inhibition,90%
C[S+]([O-])c1ccc(-c2nc(-c3ccncc3)c(-c3ccc(F)cc3)[nH]2)cc1 (centres unmarked),MAP2K6,cell-free assay,0.5 µM,remaining signal,102%
O=C(Nc1cnc(Oc2ccc(F)cc2)nc1)N1CCc2ncccc2[C@@H]1c1ccc(F)cc1,MAP2K6,"cell-free assay, competition with immobilised ligand",1 µM,remaining binding,77%
Cn1c2c(Cl)c(Cl)ccc2c2cn[nH]c(=O)c21,MAP2K6,"thermal stability, DSF",10 µM,ΔTm,0.1 °C
N#CCCc1ccc2c(c1)-c1[nH]c3ccc([N+](=O)[O-])cc3c1CC(=O)N2,MAP2K6,cell-free assay,0.5 µM,remaining signal,97.2%
COc1cc(Nc2cnc(C#N)c(O[C@H](C)CN(C)C)n2)ncc1-c1cnn(C)c1,MAP2K6,"enzyme activity, inhibitor, radiometric",10 µM,remaining activity,91%
O=C(Nc1cnn(-c2csc(C(=O)NC3COC3)c2)c1)Nc1ccccc1Cl,MAP2K6,"enzyme activity, inhibitor",5 µM,remaining activity,96.4%
CS(=O)(=O)CCNCc1ccc(-c2ccc3ncnc(Nc4ccc(OCc5cccc(F)c5)c(Cl)c4)c3c2)o1,MAP2K6,cell-free assay,0.5 µM,remaining signal,95.4%
CO[C@@H](C)c1c(Nc2ccc([C@H](N(C)C(=O)C3CCS(=O)(=O)CC3)C(F)(F)F)cc2)cnc2cc(Cl)nn12,MAP2K6,"cell-free assay, competition with immobilised ligand",1 µM,remaining binding,91%
Cn1c2c(c3ccccc31)C(C#N)C(C)(C)NC2=O (centres unmarked),MAP2K6,"thermal stability, DSF",10 µM,ΔTm,0 °C
Cc1cc(NC(=O)c2cccc3cc(-c4cccc5[nH]nc(N)c45)ccc23)ccc1F,MAP2K6,"enzyme activity, inhibitor",0.1 µM,activity vs control,89%
CC[C@H](CO)Nc1nc(NCc2ccccc2)c2ncn(C(C)C)c2n1,MAP2K6,cell-free assay,0.5 µM,remaining signal,98.2%
CC(C)(O)[C@H]1CC[C@H](Nc2ccc3ncc(-c4cccc(C(F)(F)F)c4)n3n2)CC1,MAP2K6,"enzyme activity, inhibitor",1 µM,remaining activity,90.6%
C[C@H](c1ccc(F)cc1)N(Cc1cccc(C(=O)O)c1)C(=O)c1cnc2ccccc2c1,MAP2K6,"cell-free assay, competition with immobilised ligand",1 µM,remaining binding,100%
Cn1c2c(c3ccc(Cl)c(Cl)c31)C(C#N)C1(CCCCC1)NC2=O (racemic),MAP2K6,"thermal stability, DSF",10 µM,ΔTm,0.2 °C
Cn1c(=O)n(-c2ccc(C(C)(C)C#N)cc2)c2c3cc(-c4cnc5ccccc5c4)ccc3ncc21,MAP2K6,"enzyme activity, inhibitor",10 µM,remaining activity,93%
Cc1nc(Cc2cccc(C(F)(F)F)c2)sc1-c1ccc(C(N)=O)nc1,MAP2K6,"cell-free assay, competition with immobilised ligand",1 µM,remaining binding,69%
Cn1c2c(c3ccc(Cl)c(Cl)c31)C(C#N)C1(CCNCC1)NC2=O (racemic),MAP2K6,"thermal stability, DSF",10 µM,ΔTm,0.3 °C
CC(C)(C)c1nc2c(s1)c1nc(N)ncc1c1ccc(NS(=O)(=O)c3c(F)cccc3F)c(F)c12,"Dual specificity mitogen-activated protein kinase kinase 6 (MAP2K6, Homo sapiens, UniProt P52564, S207D/T211D)","enzyme activity, inhibitor, radiometric",1 µM,remaining activity,70%
CCN1CCC2(CC1)NC(=O)c1c(c3ccc(Cl)c(Cl)c3n1C)C2C#N (racemic),MAP2K6,"thermal stability, DSF",10 µM,ΔTm,0 °C
Nc1ncnc2occ(-c3ccc(NC(=O)Nc4cc(C(F)(F)F)ccc4F)cc3)c12,MAP2K6,"cell-free assay, inhibitor",20 µM,remaining signal,58%
CNC(=O)c1cc(Oc2ccc(NC(=O)Nc3ccc(Cl)c(C(F)(F)F)c3)cc2)ccn1,MAP2K6,"enzyme activity, inhibitor",0.3 µM,inhibition,-1%
CN(C)C(=O)Cn1cc(-c2nc(C3(c4ccc(-c5cnc(N)nc5)cc4)CC3)no2)cn1,MAP2K6,"cell-free assay, competition with immobilised ligand",1 µM,remaining binding,100%
COc1cc(Cl)c(C(=O)N[C@@H](CN[C@H]2CC[C@@H](N)CC2)Cc2ccc(C#N)cc2)cc1-c1ccc(CN[C@H](C)c2ccc(C)cc2)o1,MAP2K6,"enzyme activity, inhibitor",1 µM,remaining activity,88%
